Fewer inactive variants are shown than the library holds.
B1: tRNA (parent)
chain: GUUCCGUUGGCGUAAUGGUAACGCGUCUCCCUCCUAAGGAGAAGACUGCGGGUUCGAGUCCCGUACGGAACG

Variants of: B1
Test: yeast fitness relative to wild type (ratio to wild type); higher = fitter; tRNA-Arg(CCU), competitive growth, 37 C, YPD
Summary of the method: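 Amplicons of the tRNA-Arg(CCU) gene were sequenced, 100-nucleotide paired-end, from the start population and from each end population of a pooled yeast competition. The competition, in six parallel replicates, lasted 24 hours in YPD at 37°C. Fitness relative to wild type was calculated from changes in genotype frequencies. Genotypes had to have ≥ 100 starting reads, and estimates < 0.5 were set to 0.5.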
Variant GUUCUGUUGGCGUAAUGGUUACGCGUCUCCCUCCUAAGGAGAAGACUGCGGGUUCGAGUCCCGUACGGAACG [C5U A20U] has a yeast fitness of 0.94.
Work on GUUCGGUUGGCGUAAUGGUAACGCGUCUCCCUCCUAAGGAGAAGACUGCGGGUUCGAGACCCGUACGGAACG [C5G U59A] yielded a yeast fitness of 0.896.
In the case of GUUCGGUUGGCGUAAUGGUAACGCGUCUCCCCCCUAAGGAGAAGGAUGCGGGUUCGAGUCCCGUACGGAACG [C5G U32C A45G C46A], the yeast fitness is reported as 0.907.
In the case of GUUCUGUUGGCGUUAUGGUAACGCGUCUCCCUGCUAAGGAGAAGAUUGCGGGUUCGAGUCCCGUACGGCACG [C5U A14U C33G C46U A69C], the yeast fitness is reported as ≤ 0.5.
GUUCGGUUGGCGUAAUGGUAACGCGUCUCCCUCCUAAGGAGAAGACUGCGGGUUCGAGUCCCGGACGGAACG [C5G U64G] gave a yeast fitness of 0.86.
With GUUCUGUUGGCGUAGUGGUCACGCGCCUCCCUCCUAAGGACAAGACUGCGGCUUCGUGUCCCGUUCGGAACG [C5U A15G A20C U26C G41C G52C A57U A65U] the yeast fitness was ≤ 0.5.
For GUUCUGUUGGCGUAAUGGUACCGCGUCUCCCUCCUAAGGAGAACACUGCGGGUUCGAGUCCCGUACGGAACG [C5U A21C G44C], the yeast fitness was 0.529.
In the case of GUUCUGUUGGCGUAGCGGUAACGCGUCUCCCUCCUAAGGAGAAGACUGCGGGUUCGAGUCCCGUAUGGAACG [C5U A15G U16C C66U], the yeast fitness is reported as ≤ 0.5.
With GUUCGGUUGGCGUAAUGGUAACGCGUCUCCCUCCUAAGGAGAAGACAGCGGGUUCUACUCCCGUACGGAACG [C5G U47A G56U G58C] the yeast fitness was ≤ 0.5.
For GUUCUGUUGGCGUAAUGGUCACGCGUCUACCUCCUAAGGAGAAGACUGCGGGUUCGAGUCCCGUACGGAACG [C5U A20C C29A], the yeast fitness was 0.666.
With GUUCUGUUGGCGUCAUGGUAACGCGUCUCCCUCCUAAGGAGAAGAAUGCGGGUUCGAGUCCCCUACGGUACG [C5U A14C C46A G63C A69U] the yeast fitness was ≤ 0.5.
For GUUCUGUUGGCGUGAUGGUAUCGCGUCUCCCUCCUAAGGAGAAGACUGCGGGUUCCAGUCCCGUACGCAACG [C5U A14G A21U G56C G68C], the yeast fitness was ≤ 0.5.
Variant GUUCGGUUGGCGUAAUGGUAACGCGUCUCCCUCCUAAGGAGAAGACCGCGGGUUCGAGUCCCGUAUGGAACG [C5G U47C C66U] has a yeast fitness of 0.627.
Variant GUUCUGUUGGCGUAGUGGUUACGCGUCUCCCUCCUAAGGAGGAGACUGCGGGUUCGAGUCCCCUACGGAACG [C5U A15G A20U A42G G63C] has a yeast fitness of 0.65.
GUUCUGUUGGCGUAGUGGUAACGCGUCUCCCUCCUAAGGAGAAGACUGCGGGUUCGAGUCCCGUACGGAACG [C5U A15G] gave a yeast fitness of 0.912.
For GUUCUGUUGGCGUACUGGUAACCCGUCUCCCUCCUAAGGAGAAGACUGCGGGUUCGAGUCCCGUACGGAACG [C5U A15C G23C], the yeast fitness was ≤ 0.5.
In the case of GUUCUGUUGGCGUGAUGGUAACGCGUCUCCCUCCUAAGGAGAAGACUGCCGGCUUGGGUCCCGUACGGAACG [C5U A14G G50C U53C C55U A57G], the yeast fitness is reported as ≤ 0.5.
In the case of GUUCUGUUGGCGUAAUGGUACCGCGUCUCCCUCCUAAGGAGACGACUGCGGGUUCGAGUCCCGUACGGAACG [C5U A21C A43C], the yeast fitness is reported as ≤ 0.5.
GUUCUGUUGGCGUGAUGGUAACGCGUCUCCCUCCUAAGGAGAAGACUGCCGGUUUGGGUCCCGUACGGAACG [C5U A14G G50C C55U A57G] gave a yeast fitness of 0.675.
GUUCUGUUGGCGUUAUGGUAACGCGUCUCCAUCCUAAGGAGAAGAUUAUGGGUUCGAGUCCCGUACGGAACG [C5U A14U C31A C46U G48A C49U] gave a yeast fitness of 0.568.
In the case of GUUCUGUUGGCGUCAUGGUAACGCGUCUCCCUCGUAUGGUGAAGACUGCGGGUUCGAGUCCCGUAUGGAACG [C5U A14C C34G A37U A40U C66U], the yeast fitness is reported as ≤ 0.5.
In the case of GUUCUGUUGGCGUAAUGGUACCGCGUCUCCGUCCUAAGGAGAAGACUGCGGGUUCGAGUCCCGUACGCAACG [C5U A21C C31G G68C], the yeast fitness is reported as ≤ 0.5.
In the case of GUUCUGUUGGCGUAUUGGUAACGCGUCUUCUUCUUAAGGAGAAGACUGCGGGUUUGAGUCCCGUACGGAACG [C5U A15U C29U C31U C34U C55U], the yeast fitness is reported as ≤ 0.5.
In the case of GUUCGGUUGGCGUAAUGGUAACGCGUCUCCCUCCCAAGGAGAACACUGCGGGUUCGAGUCCAGUACGCUACG [C5G U35C G44C C62A G68C A69U], the yeast fitness is reported as ≤ 0.5.
In the case of GUUCGGUUGGCGUAAUGGUAACGCGUCUCCCUCCUAAGGAGAAGACUGCGGGUUCGAGGCCCCUACGGAACG [C5G U59G G63C], the yeast fitness is reported as ≤ 0.5.
For GUUCUGUUGGCGUCAUGGUAACGCGUCUCCCUCCUAAGGAGUAGACUGCGGGUUCGAGUCCCGUACGGAACG [C5U A14C A42U], the yeast fitness was ≤ 0.5.
Work on GUUCUGUUGGCGUAAUGGUUACGCGUCUCACUCCUAAGGAGAAGACUGCGGGUUCGAGUCCCGUACAGAGCG [C5U A20U C30A G67A A70G] yielded a yeast fitness of 0.657.
With GUUCUGUUGGCGUAAUGGUCACGCGUCUCCCCCCUAAGGUGAAGACUGCAGAUUCGAGUCCCGUACGGAACG [C5U A20C U32C A40U G50A G52A] the yeast fitness was ≤ 0.5.
With GUUCUGUUGGCGUUAAGGUAACGCGUCUCCCUCCUAAGGAGAAGACUGCGGGUUCGAGUCCCGUAUGGAACG [C5U A14U U16A C66U] the yeast fitness was 0.511.
Work on GUUCUGUUGGCGUAGUGGUAACGCGUCUCCCUCCUAAGGAGUAGACUGCGGGUUCGAGUCCCGUACGGAACG [C5U A15G A42U] yielded a yeast fitness of 0.703.
With GUUCUGUUGGCGUAAUGGUCACGCGUCUCCCUCCUAAGGAGAAGACUGCGGGUUCGAGUCCCAUACGGAACG [C5U A20C G63A] the yeast fitness was 0.607.
In the case of GUUCUGUUGGCGUGAUGGUAACGCGUCUCCCUCCUAAGGAGAAGACUGCGAGUUCGAGUCCCGUCCGGAACG [C5U A14G G51A A65C], the yeast fitness is reported as ≤ 0.5.
In the case of GUUCGGUUGGCGUAAUGGUAACGCGUCUCCCUCCUAAGGAGAAGACCGCGAGUUCGAGUCCCGUCCGGAACG [C5G U47C G51A A65C], the yeast fitness is reported as 0.548.
With GUUCUGUUGGCGUCAUGGUAACGCGUCUCCCUCCUAAGGACAAGACUGCGGGUUCGACUCCCGUAUGGAACG [C5U A14C G41C G58C C66U] the yeast fitness was 0.523.
GUUCUGUUGGCGUCAUGGCAACGCGUCUCCCUCCUAAGGAGAAGACUGCGGGUUCGAGUCCCGUACGGAACG [C5U A14C U19C] gave a yeast fitness of 0.528.
With GUUCUGUUGGCGUAAUGGUACCGCGUCUCCCUCCUAAGGAGAACAUUGCGGGUUCGAGUCCCGUACGGAACG [C5U A21C G44C C46U] the yeast fitness was 0.532.
GUUCUGUUGGCGUAUUGGCAACGCGUCUCCCUCCUAAGGAGAAGACUGCGGGUUCGAGUCCCGUACGGAACG [C5U A15U U19C] gave a yeast fitness of 0.672.
With GUUCUGUUGGCGUGAUGGUAACGCGUCUCCCUCCUAAGGAGAAGACUGCCGGUUUGGGUCCCGUAUGGAACG [C5U A14G G50C C55U A57G C66U] the yeast fitness was ≤ 0.5.

— the RNAGym collection of RNA variant scans (doi:10.1126/science.aae0568)
